Experimental data collected from several papers.
Each line is one published result; the experiments were not run side by side.
Target: Serine/threonine-protein kinase WNK4 (WNK4, Homo sapiens, UniProt Q96J92)

O=C(NCC1CCOCC1)c1n[nH]cc1NC(=O)c1c(F)cccc1F — remaining binding (binding, competition with immobilised ligand; 1 µM): 86%
COc1cnc(Nc2cccc(S(N)(=O)=O)c2)nc1N1CCN(c2ccccc2)C(=O)C1 — remaining binding (binding, competition with immobilised ligand; 1 µM): 89%
O=C(NCCCN1CCOCC1)c1ccc(Nc2ncc(Cl)c(-c3ccc(Cl)s3)n2)cc1 — remaining binding (binding, competition with immobilised ligand; 1 µM): 99%
c1cnn2ncc(-c3ccnc(N4CCC45COC5)n3)c2c1 — remaining binding (binding; 1 µM): 64%
FC(F)(F)Oc1cccc(-c2cnc3ccc(-c4ccncc4)nn23)c1 — remaining binding (binding, competition with immobilised ligand; 5 µM): 100%
NS(=O)(=O)c1cc(NC(=O)C2(c3ccccc3Cl)CC2)ccc1Oc1cccc(Cl)c1 — remaining binding (cell-free assay, competition with immobilised ligand; 1 µM): 81%
Nc1ncc2c(n1)-c1c([nH]c3ccc(C#CC4CC4)cc13)CCCC2 — remaining binding (binding, competition with immobilised ligand; 1 µM): 79%
CC1=C(C#N)[C@@H](c2ccc3[nH]nc(C)c3c2)C(C#N)=C(c2ccc(Cl)cc2)N1 — remaining binding (cell-free assay, competition with immobilised ligand; 1 µM): 100%
Cc1cnc(Nc2ccc(C(=O)N3CCC(N4CCCC4)CC3)cc2)nc1-c1cc2ccccc2s1 — remaining binding (binding, competition with immobilised ligand; 1 µM): 73%
O=C(Nc1ccc(Oc2ccc(F)cc2)cc1)N1CCc2ncccc2[C@H]1c1ccc(F)cc1 — remaining binding (cell-free assay, competition with immobilised ligand; 1 µM): 85%
CN(CCCC(F)(F)F)c1nccc(-c2cnn3ncccc23)n1 — remaining binding (binding; 1 µM): 91%
CCCCN(CCCC)C(=O)CN1C[C@H](c2cc(OC)c3c(c2)OCO3)[C@@H](C(=O)O)[C@@H]1CC(C)(C)CCC — remaining binding (cell-free assay, competition with immobilised ligand; 1 µM): 97.9%
C[C@@H](c1ccc(-n2cnc3c(N)ncnc32)cc1)N1CCc2nn(C)c(Cc3ccccc3)c2C1=O — remaining binding (binding, competition with immobilised ligand; 0.1 µM): 75%
CN(C)c1nccc(-c2cnn3ncccc23)n1 — remaining binding (binding; 1 µM): 59%
O=C(Nc1cccnn1)N1CC(C/C=C/c2cncc(Oc3ccc(C(F)(F)F)cn3)n2)C1 — remaining binding (cell-free assay, competition with immobilised ligand; 1 µM): 0%
CN(C)c1ncc(F)c(-c2cnn3ncccc23)n1 — remaining binding (binding; 1 µM): 91%
CSc1cccnc1N1CCN(Cc2nc3ccccc3[nH]2)CC1 — remaining binding (cell-free assay, competition with immobilised ligand; 1 µM): 91%
C[C@H]1CCN(c2nccc(-c3cnn4ncccc34)n2)C1 — remaining binding (binding; 1 µM): 79%
O=C(c1ccc(Nc2ncc(Cl)c(-c3ccc(Cl)s3)n2)cc1)N1CCC(N2CCCC2)CC1 — remaining binding (binding, competition with immobilised ligand; 1 µM): 100%
N[C@H]1CCN(c2nccc(-c3cnn4ncccc34)n2)C1 — remaining binding (binding; 1 µM): 84%
C=CC(=O)N1CCC(C(=O)NCC(=O)N2CCN(c3nc(-c4cnc(N)nc4C(F)F)nc(N4CCOCC4)n3)CC2)CC1 — remaining binding (binding, competition with immobilised ligand; 1 µM): 92%
